# Legend:
# Rattus norvegicus [1] = test: Hypotensive activity in normotensive Wistar rat assessed as decrease in diastolic blood pressure at 2.5 to 10 mg/kg, iv after 1 min measured up to 60 mins; type: organism-based, Artery; design: dose 2.5-10 mg/kg, route intravenous; conditions: in vivo
# Procedure, shortened: (§1)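 Right carotid artery cannulated with heparin-saline-filled tubing for blood pressure recording. After 5 min stabilisation, compound injected iv into the caudal vein (2.5–10 mg/kg, 1 ml/kg). Systolic and diastolic pressure followed for 60 min. n=6 per group, mean ± SEM, one-way ANOVA.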
# Rattus norvegicus [2] = test: Cardiotoxicity in Wistar rat assessed as effect on P-Q interval at 5 mg/kg, iv after 1 min; type: toxicity, organism-based; design: dose 5 mg/kg, route intravenous; conditions: in vivo
# Procedure, shortened: (§2)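 Male Wistar rats (180–250 g), anaesthetised with thiopental 60 mg/kg ip. Compound given iv in water at 10 mg/kg, or at a lower starting dose of 5 or 2.5 mg/kg. Standard lead II ECG recorded at 50 mm/s just before dosing and at 1, 5 and 15 min after. Heart rate and P–Q, Q–T and QRS intervals were read. n=6 per group, mean ± SEM, one-way ANOVA.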
# Rattus norvegicus [3] = test: Hypotensive activity in normotensive Wistar rat assessed as decrease in systolic blood pressure at 2.5 to 10 mg/kg, iv after 1 min measured up to 60 mins; type: organism-based, Artery; design: dose 2.5-10 mg/kg, route intravenous; conditions: in vivo; procedure, shortened: as §1
# Rattus norvegicus [4] = test: Antiarrhythmic activity in Wistar rat assessed as effect on heart beat at 5 mg/kg, iv after 15 mins; type: functional; procedure, shortened: as §2
# Rattus norvegicus [5] = test: Cardiotoxicity in Wistar rat assessed as effect on Q-T interval at 5 mg/kg, iv after 15 mins; type: toxicity, organism-based; design: dose 5 mg/kg, route intravenous; conditions: in vivo, 0.25 h; procedure, shortened: as §2
# Rattus norvegicus [6] = test: Cardiotoxicity in Wistar rat assessed as effect on Q-T interval at 5 mg/kg, iv after 5 mins; type: toxicity, organism-based; design: dose 5 mg/kg, route intravenous; conditions: in vivo; procedure, shortened: as §2
# Rattus norvegicus [7] = test: Hypotensive activity in normotensive Wistar rat assessed as decrease in diastolic blood pressure at 2.5 to 10 mg/kg, iv at 1 min; type: organism-based, Artery; design: dose 2.5-10 mg/kg, route intravenous; conditions: in vivo; procedure, shortened: as §1
# Rattus norvegicus [8] = test: Cardiotoxicity in Wistar rat assessed as effect on QRS interval at 5 mg/kg, iv after 5 mins; type: toxicity, organism-based; design: dose 5 mg/kg, route intravenous; conditions: in vivo; procedure, shortened: as §2
# Rattus norvegicus [9] = test: Antiarrhythmic activity in Wistar rat assessed as effect on heart beat at 5 mg/kg, iv after 5 mins; type: functional; procedure, shortened: as §2
# Rattus norvegicus [10] = test: Cardiotoxicity in Wistar rat assessed as effect on P-Q interval at 5 mg/kg, iv after 5 mins; type: toxicity, organism-based; design: dose 5 mg/kg, route intravenous; conditions: in vivo; procedure, shortened: as §2
# Rattus norvegicus [11] = test: Hypotensive activity in normotensive Wistar rat assessed as decrease in systolic blood pressure at 2.5 to 10 mg/kg, iv at 1 min; type: organism-based, Artery; design: dose 2.5-10 mg/kg, route intravenous; conditions: in vivo; procedure, shortened: as §1
# Rattus norvegicus [12] = test: Cardiotoxicity in Wistar rat assessed as effect on Q-T interval at 5 mg/kg, iv after 1 min; type: toxicity, organism-based; design: dose 5 mg/kg, route intravenous; conditions: in vivo; procedure, shortened: as §2
# Rattus norvegicus [13] = test: Antiarrhythmic activity in Wistar rat assessed as effect on heart beat at 5 mg/kg, iv after 1 min; type: functional; procedure, shortened: as §2
# Rattus norvegicus [14] = test: Cardiotoxicity in Wistar rat assessed as effect on QRS interval at 5 mg/kg, iv after 1 min; type: toxicity, organism-based; design: dose 5 mg/kg, route intravenous; conditions: in vivo; procedure, shortened: as §2
# Rattus norvegicus [15] = test: Cardiotoxicity in Wistar rat assessed as effect on P-Q interval at 5 mg/kg, iv after 15 mins; type: toxicity, organism-based; design: dose 5 mg/kg, route intravenous; conditions: in vivo, 0.25 h; procedure, shortened: as §2
# Rattus norvegicus [16] = test: Cardiotoxicity in Wistar rat assessed as effect on QRS interval at 5 mg/kg, iv after 15 mins; type: toxicity, organism-based; design: dose 5 mg/kg, route intravenous; conditions: in vivo, 0.25 h; procedure, shortened: as §2
# [17] = molecular target: T1, Adrenergic receptor alpha-1 (Rattus norvegicus, UniProt P15823+P23944+P43140); test: Displacement of [3H]prazosin from alpha1 adrenoceptor in rat cerebral cortex after 30 mins by microbeta scintillation counting; type: tissue-based
# T1 sequence (P15823 whole entry): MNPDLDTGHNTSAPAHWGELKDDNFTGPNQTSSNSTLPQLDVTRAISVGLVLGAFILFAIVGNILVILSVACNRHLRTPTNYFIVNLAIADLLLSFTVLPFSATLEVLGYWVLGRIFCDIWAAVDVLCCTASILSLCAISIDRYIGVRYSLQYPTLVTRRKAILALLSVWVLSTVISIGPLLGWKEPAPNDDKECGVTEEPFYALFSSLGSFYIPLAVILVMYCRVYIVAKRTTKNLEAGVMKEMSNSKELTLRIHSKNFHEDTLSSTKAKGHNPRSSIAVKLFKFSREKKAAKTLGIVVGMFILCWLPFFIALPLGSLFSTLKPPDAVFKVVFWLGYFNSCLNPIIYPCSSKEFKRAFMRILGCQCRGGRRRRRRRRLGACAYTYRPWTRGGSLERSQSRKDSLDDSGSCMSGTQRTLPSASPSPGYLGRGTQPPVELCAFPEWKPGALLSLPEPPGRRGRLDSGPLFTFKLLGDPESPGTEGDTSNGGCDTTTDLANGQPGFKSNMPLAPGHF
# T1 sequence (P23944 whole entry): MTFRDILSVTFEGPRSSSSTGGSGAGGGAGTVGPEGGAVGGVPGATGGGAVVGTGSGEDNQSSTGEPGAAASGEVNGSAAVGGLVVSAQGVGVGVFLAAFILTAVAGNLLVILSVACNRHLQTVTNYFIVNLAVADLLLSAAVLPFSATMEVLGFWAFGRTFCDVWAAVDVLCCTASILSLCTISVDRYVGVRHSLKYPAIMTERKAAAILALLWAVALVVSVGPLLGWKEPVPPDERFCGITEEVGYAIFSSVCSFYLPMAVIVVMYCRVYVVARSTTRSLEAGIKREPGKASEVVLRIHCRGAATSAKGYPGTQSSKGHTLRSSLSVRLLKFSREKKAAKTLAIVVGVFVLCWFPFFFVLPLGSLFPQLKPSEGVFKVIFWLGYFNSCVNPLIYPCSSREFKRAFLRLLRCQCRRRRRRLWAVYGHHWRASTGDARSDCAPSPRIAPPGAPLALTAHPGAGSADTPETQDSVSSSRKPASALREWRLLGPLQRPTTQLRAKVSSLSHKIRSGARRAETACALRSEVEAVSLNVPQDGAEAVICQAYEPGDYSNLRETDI
# T1 sequence (P43140 whole entry): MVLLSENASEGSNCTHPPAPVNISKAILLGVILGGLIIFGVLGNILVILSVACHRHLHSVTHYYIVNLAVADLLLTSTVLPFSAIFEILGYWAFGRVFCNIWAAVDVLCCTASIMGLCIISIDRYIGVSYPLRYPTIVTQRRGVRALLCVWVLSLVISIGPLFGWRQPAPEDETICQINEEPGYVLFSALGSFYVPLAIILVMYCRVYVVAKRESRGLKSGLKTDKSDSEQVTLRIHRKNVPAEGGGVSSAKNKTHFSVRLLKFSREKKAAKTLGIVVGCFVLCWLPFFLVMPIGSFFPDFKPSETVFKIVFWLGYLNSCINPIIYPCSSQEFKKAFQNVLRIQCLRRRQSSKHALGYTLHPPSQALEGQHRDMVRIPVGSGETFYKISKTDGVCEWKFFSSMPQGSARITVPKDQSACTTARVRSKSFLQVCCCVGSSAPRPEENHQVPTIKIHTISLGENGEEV
# Procedure, shortened: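 Rat cerebral cortex homogenised in ice-cold 50 mM Tris-HCl (pH 7.6 at 25 °C), washed twice at 20000×g and resuspended at 10 mg wet weight/ml. Incubated with [3H]prazosin (19.5 Ci/mmol) and test compound for 30 min at 25 °C. Nonspecific binding defined with 10 µM phentolamine. GF/B filtration, scintillation counting, three-parameter logistic competition fit.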
Compound,Activity (Rattus norvegicus [1]),Activity (Rattus norvegicus [2]) [ms],Activity (Rattus norvegicus [3]),Activity (Rattus norvegicus [4]) [min⁻¹],Activity (Rattus norvegicus [5]) [ms],Activity (Rattus norvegicus [6]) [ms],Activity (Rattus norvegicus [7]),Activity (Rattus norvegicus [8]) [ms],Activity (Rattus norvegicus [9]) [min⁻¹],Activity (Rattus norvegicus [10]) [ms],Activity (Rattus norvegicus [11]),Activity (Rattus norvegicus [12]) [ms],Activity (Rattus norvegicus [13]) [min⁻¹],Activity (Rattus norvegicus [14]) [ms],Activity (Rattus norvegicus [15]) [ms],Activity (Rattus norvegicus [16]) [ms],Ki [17] [nM],pKi [17]
COC(=O)CN1C(=O)N(CC(O)CN2CCN(c3ccccc3)CC2)C(c2ccccc2)(c2ccccc2)C1=O.Cl (racemic),Non-toxic,72,Non-toxic,272,74,81,Toxic,26,261,65.2,Toxic,97,246,33,64,22,–,–
COC(=O)CN1C(=O)N(CC(O)CN2CCN(c3ccccc3Cl)CC2)C(c2ccccc2)(c2ccccc2)C1=O.Cl (racemic),Non-toxic,62,Non-toxic,268,69,76,Toxic,15,256,63,Toxic,76,290,16,59,17,354.7,6.45

# Source: ChEMBL document CHEMBL2040780, “Antiarrhythmic properties of phenylpiperazine derivatives of phenytoin with α₁-adrenoceptor affinities” (Bioorg Med Chem, 2012)
